According to PubChem BioAssay AID623961 (The Scripps Research Institute Molecular Screening Center, 2012):
Where “and” joins values, the source holds several entries; their conditions need not be identical. Identical values can stand only once. Calls of active or inactive are those of the source.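 How the source made its calls: active means mean cell viability below 80%; inactive means the rest.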

Tested on: Huh-7.5 Rluc-replicon viability, CellTiter-Glo ATP, 72 h
Experiment: Huh-7.5 replicon viability loss – cell-based, luminescence, cytotoxicity control for HCV NS3 helicase inhibitor project, late-stage follow-up (AID 623961)
Conditions: at 10 µM; active compounds read low
Outline: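 test system = Huh-7.5 human hepatoma cells harboring HCV Renilla luciferase replicon | compound dosing = 10 µM single concentration, 0.5% DMSO | schedule = cell attachment 4-5 h, compound exposure 72 h at 37 °C, 5% CO2 | measured by = ATP luminescence after 30 min lysis at 23 °C | read-out = average percent cell viability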

Structure (SMILES): Cc1ccc2nc(-c3ccc4nc(-c5ccc(NC(=O)c6ccccc6)cc5)sc4c3)sc2c1S(=O)(=O)O
- viability: 88% (inactive)

Structure (SMILES): Cc1ccc2nc(-c3ccc4nc(-c5ccc(NC(=O)c6ccc(C(F)(F)F)c(F)c6)cc5)sc4c3)sc2c1S(=O)(=O)O
- viability: 129% (inactive)

Structure (SMILES): Cc1ccc2nc(-c3ccc4nc(-c5ccc(NC(=O)c6c(F)cccc6C(F)(F)F)cc5)sc4c3)sc2c1S(=O)(=O)O
- viability: 122% (inactive)

Structure (SMILES): Cc1ccc2nc(-c3ccc4nc(-c5ccc(NCc6ccccc6)cc5)sc4c3)sc2c1S(=O)(=O)O
- viability: 109% (inactive)

Structure (SMILES): CC(=O)Nc1ccc(-c2nc3ccc(-c4nc5ccc(C)c(S(=O)(=O)O)c5s4)cc3s2)cc1
- viability: 102% (inactive)

Structure (SMILES): Cc1ccc2nc(-c3ccc4nc(-c5ccc(NC(=O)c6cccc(C(F)(F)F)c6F)cc5)sc4c3)sc2c1S(=O)(=O)O
- viability: 122% (inactive)

Structure (SMILES): Cc1ccc2nc(-c3ccc4nc(-c5ccc(NC(=O)c6ccc7nc(-c8ccc(N)cc8)sc7c6)cc5)sc4c3)sc2c1S(=O)(=O)O
- viability: 85% (inactive)

Structure (SMILES): Cc1ccc2nc(-c3ccc4nc(-c5ccc(NS(=O)(=O)c6ccc(C(F)(F)F)cc6)cc5)sc4c3)sc2c1S(=O)(=O)O
- viability: 101% (inactive)

Structure (SMILES): Cc1ccc2nc(-c3ccc4nc(-c5ccc(NC(=O)c6ccccc6C(F)(F)F)cc5)sc4c3)sc2c1S(=O)(=O)O
- viability: 112% (inactive)

Structure (SMILES): Cc1ccc2nc(-c3ccc(NC(=O)c4ccc(NC(=O)c5ccccc5)cc4)cc3)sc2c1S(=O)(=O)O
- viability: 115% (inactive)

Structure (SMILES): Cc1ccc2nc(-c3ccc4nc(-c5ccc6nc(-c7ccc(N)cc7)sc6c5)sc4c3)sc2c1S(=O)(=O)O
- viability: 91% (inactive)

Structure (SMILES): O=C(CCCCCCC(=O)Nc1ccc(-c2nc3ccccc3[nH]2)cc1)Nc1ccc(-c2nc3ccccc3[nH]2)cc1
- viability: 31%

Structure (SMILES): Cc1ccc2nc(-c3ccc(NC(=O)c4ccc(N)cc4)cc3)sc2c1S(=O)(=O)O
- viability: 103% (inactive)

Structure (SMILES): Cc1ccc2nc(-c3ccc4nc(-c5ccc(NC(=O)Nc6ccc(F)cc6)cc5)sc4c3)sc2c1S(=O)(=O)O
- viability: 93% (inactive)

Structure (SMILES): Cc1ccc2nc(-c3ccc4nc(-c5ccc(NC(=O)c6cccnc6)cc5)sc4c3)sc2c1S(=O)(=O)O
- viability: 113% (inactive)

Structure (SMILES): CCOc1ccc2nc(NC(=O)c3ccc4ncsc4c3)sc2c1
- viability: 3%

Structure (SMILES): Cc1ccc2nc(-c3ccc4nc(-c5ccc(NC(=O)c6ccc(Cl)c(Cl)c6)cc5)sc4c3)sc2c1S(=O)(=O)O
- viability: 114% (inactive)

Structure (SMILES): Cc1ccc2nc(-c3ccc4nc(-c5ccc(NC(=O)c6cccc(Cl)c6)cc5)sc4c3)sc2c1S(=O)(=O)O
- viability: 112% (inactive)

Structure (SMILES): Cc1ccc2nc(-c3ccc4nc(-c5ccc(NC(=O)c6ccc(N)cc6)cc5)sc4c3)sc2c1S(=O)(=O)O
- viability: 93% (inactive)

Structure (SMILES): Cc1ccc2nc(-c3ccc4nc(-c5ccc(NC(=O)c6ccc(C(C)(C)C)cc6)cc5)sc4c3)sc2c1S(=O)(=O)O
- viability: 87% (inactive)

Structure (SMILES): O=C(Nc1ccc(-c2nc3ccccc3[nH]2)cc1)c1ccc2ncsc2c1
- viability: 96% (inactive)

Structure (SMILES): CS(=O)(=O)c1ccc2nc(NC(=O)c3ccc4ncsc4c3)sc2c1
- viability: 41%

Structure (SMILES): Cc1ccc2nc(-c3ccc4nc(-c5ccc6nc(-c7ccc8nc(-c9ccc(N)cc9)sc8c7)sc6c5)sc4c3)sc2c1S(=O)(=O)O
- viability: 94% (inactive) and 83% (inactive)

Structure (SMILES): Cc1ccc2nc(-c3ccc4nc(-c5ccc(NC(=O)Nc6ccc(Cl)cc6)cc5)sc4c3)sc2c1S(=O)(=O)O
- viability: 98% (inactive)

Structure (SMILES): NS(=O)(=O)c1ccc2nc(NC(=O)c3ccc4ncsc4c3)sc2c1
- viability: 94% (inactive)

Structure (SMILES): COc1ccc(NC(=O)Nc2ccc(-c3nc4ccc(-c5nc6ccc(C)c(S(=O)(=O)O)c6s5)cc4s3)cc2)cc1
- viability: 99% (inactive)

Structure (SMILES): Cc1ccc2nc(-c3ccc(NC(=S)Nc4ccccc4Br)cc3)sc2c1
- viability: 39%

Structure (SMILES): O=C(Nc1nc2ccc(Br)cc2s1)c1ccc2ncsc2c1
- viability: 89% (inactive)

Structure (SMILES): Cc1ccc2nc(-c3ccc4nc(-c5ccc(NC(=O)c6cccc(C(F)(F)F)c6)cc5)sc4c3)sc2c1S(=O)(=O)O
- viability: 121% (inactive)

Structure (SMILES): Cc1ccc2nc(-c3ccc4nc(-c5ccc(NC(=O)c6ccc(Br)cc6)cc5)sc4c3)sc2c1S(=O)(=O)O
- viability: 113% (inactive)

Structure (SMILES): Cc1ccc2nc(-c3ccc4nc(-c5ccc(NC(=O)c6cc(C(F)(F)F)cc(C(F)(F)F)c6)cc5)sc4c3)sc2c1S(=O)(=O)O
- viability: 122% (inactive)

Structure (SMILES): Cc1cc2sc(-c3ccc4nc(-c5ccc(N)cc5)sc4c3)nc2cc1S(=O)(=O)O
- viability: 87% (inactive)

Structure (SMILES): Cc1ccc2nc(-c3ccc(NC(=O)c4ccc(NC(=O)c5ccc(N)cc5)cc4)cc3)sc2c1S(=O)(=O)O
- viability: 112% (inactive)

Structure (SMILES): Cc1ccc2c(sc(-c3ccc4c(c3)sc(-c3ccc5c(c3)sc(-c3ccc(N(C)C)cc3)[n+]5C)[n+]4C)[n+]2C)c1S(=O)(=O)O (tested in a mixture with another compound)
- viability: 83% (inactive)

Structure (SMILES): Cc1ccc(C(=O)Nc2ccc(-c3nc4ccc(-c5nc6ccc(C)c(S(=O)(=O)O)c6s5)cc4s3)cc2)cc1
- viability: 87% (inactive)

Structure (SMILES): Cc1ccc2nc(-c3ccc4nc(-c5ccc(N)cc5)sc4c3)sc2c1S(=O)(=O)O
- viability: 85% (inactive) and 105% (inactive) and 95% (inactive)

Structure (SMILES): Cc1ccc2nc(-c3ccc4nc(-c5ccc(NC(=O)c6ccc(NC(=O)OCC7c8ccccc8-c8ccccc87)cc6)cc5)sc4c3)sc2c1S(=O)(=O)O
- viability: 92% (inactive)

Structure (SMILES): COc1ccc(S(=O)(=O)Nc2ccc(-c3nc4ccc(-c5nc6ccc(C)c(S(=O)(=O)O)c6s5)cc4s3)cc2)cc1
- viability: 75%

Structure (SMILES): CN1CCN(Cc2cc(CN3CCN(C)CC3)c(O)c(=O)c(CN3CCN(C)CC3)c2)CC1
- viability: 69%

Structure (SMILES): COc1ccc2sc(NC(=O)c3ccc4ncsc4c3)nc2c1
- viability: 50%

Structure (SMILES): COc1cccc2c(=O)c3cc(Cl)cc(C(=O)Nc4cc(Cl)ccn4)c3[nH]c12
- viability: 79%

Structure (SMILES): Cc1ccc2nc(-c3ccc4nc(-c5ccc(NC(=O)c6ccc7ncoc7c6)cc5)sc4c3)sc2c1S(=O)(=O)O
- viability: 114% (inactive)

Structure (SMILES): Cc1ccc2nc(-c3ccc4nc(NC(=O)c5ccc6ncoc6c5)sc4c3)sc2c1
- viability: 28%

Structure (SMILES): Cc1ccc2nc(-c3ccc4nc(-c5ccc(NC(=O)c6ccncc6)cc5)sc4c3)sc2c1S(=O)(=O)O
- viability: 117% (inactive)

Structure (SMILES): CCN(CC)c1ccc(-c2nc3ccc(-c4nc5ccc(C)c(S(=O)(=O)O)c5s4)cc3s2)cc1
- viability: 96% (inactive)

Structure (SMILES): Cc1ccc2nc(-c3ccc(NC(=O)c4ccc(NC(=O)c5ccc(C(F)(F)F)cc5)cc4)cc3)sc2c1S(=O)(=O)O
- viability: 97% (inactive)

Structure (SMILES): Cc1ccc2nc(-c3ccc(NC(=O)c4ccc(NS(=O)(=O)c5ccccc5)cc4)cc3)sc2c1S(=O)(=O)O
- viability: 119% (inactive)

Structure (SMILES): Cc1ccc2nc(-c3ccc(NC(=O)c4ccc(C(F)(F)F)cc4)cc3)sc2c1S(=O)(=O)O
- viability: 102% (inactive)

Structure (SMILES): Cc1ccc2nc(-c3ccc(NC(=O)c4ccc(NC(=O)c5ccc(NC(=O)OCC6c7ccccc7-c7ccccc76)cc5)cc4)cc3)sc2c1S(=O)(=O)O
- viability: 113% (inactive)

Structure (SMILES): Cc1ccc2nc(-c3ccc4nc(-c5ccc(NC(=O)c6ccc7nc(-c8ccc(NC(=O)OCC9c%10ccccc%10-c%10ccccc%109)cc8)sc7c6)cc5)sc4c3)sc2c1S(=O)(=O)O
- viability: 90% (inactive) and 95% (inactive)

Structure (SMILES): Cc1ccc2nc(-c3ccc4nc(-c5ccc(NC(=O)c6ccc(Cl)cc6)cc5)sc4c3)sc2c1S(=O)(=O)O
- viability: 84% (inactive)

Structure (SMILES): Cc1ccc2nc(-c3ccc(NC(=O)c4ccc(NC(=O)OCC5c6ccccc6-c6ccccc65)cc4)cc3)sc2c1S(=O)(=O)O
- viability: 108% (inactive)

Structure (SMILES): Cc1ccc(NC(=O)Nc2ccc(-c3nc4ccc(-c5nc6ccc(C)c(S(=O)(=O)O)c6s5)cc4s3)cc2)cc1
- viability: 93% (inactive)

Structure (SMILES): CCOc1ccc2c(NNC(=O)c3cnccn3)c3c(nc2c1)CCCC3
- viability: 31%

Structure (SMILES): CCN(CC)c1ccc(-c2nc3ccc(C)c(S(=O)(=O)O)c3s2)cc1
- viability: 99% (inactive)

Structure (SMILES): Cc1ccc2nc(-c3ccc4nc(-c5ccc(NC(=O)Nc6ccccc6)cc5)sc4c3)sc2c1S(=O)(=O)O
- viability: 108% (inactive)

Structure (SMILES): Cc1cc2sc(-c3ccc(N)cc3)nc2cc1S(=O)(=O)O
- viability: 88% (inactive)

Structure (SMILES): Cc1ccc2nc(-c3ccc(NC(=O)c4ccc(NC(=S)Nc5ccccc5)cc4)cc3)sc2c1S(=O)(=O)O
- viability: 106% (inactive)

Structure (SMILES): Cc1ccc2nc(-c3ccc4nc(-c5ccc(NC(=O)c6ccc7ccccc7c6)cc5)sc4c3)sc2c1S(=O)(=O)O
- viability: 87% (inactive) and 99% (inactive)

Structure (SMILES): Cc1ccc2nc(-c3ccc4nc(-c5ccc(NC(=O)c6ccc(C(F)(F)F)cc6)cc5)sc4c3)sc2c1S(=O)(=O)O
- viability: 90% (inactive)

Structure (SMILES): Cc1ccc2nc(-c3ccc4nc(-c5ccc(NC(=O)c6ccc(F)cc6)cc5)sc4c3)sc2c1S(=O)(=O)O
- viability: 94% (inactive)

Structure (SMILES): Cc1ccc2nc(-c3ccc4nc(-c5ccc(NC(=O)c6cccc7ccccc67)cc5)sc4c3)sc2c1S(=O)(=O)O
- viability: 103% (inactive)

Structure (SMILES): Cc1ccc2nc(-c3ccc(N)cc3)sc2c1S(=O)(=O)O
- viability: 104% (inactive)

Structure (SMILES): Cc1ccc2nc(-c3ccc4nc(-c5ccc(NC(=O)c6cc(C(F)(F)F)ccc6F)cc5)sc4c3)sc2c1S(=O)(=O)O
- viability: 132% (inactive)

Structure (SMILES): Cc1ccc2nc(-c3ccc4nc(-c5ccc(N(C)C(=O)c6ccc7ccccc7c6)cc5)sc4c3)sc2c1S(=O)(=O)O
- viability: 101% (inactive)

Structure (SMILES): Cc1ccc2nc(-c3ccc4nc(-c5ccc(NC(=O)c6ccc(N(C)C)cc6)cc5)sc4c3)sc2c1S(=O)(=O)O
- viability: 94% (inactive)

Structure (SMILES): Cc1ccc2nc(-c3ccc(NC(=O)c4ccc(NC(=O)Nc5ccccc5)cc4)cc3)sc2c1S(=O)(=O)O
- viability: 113% (inactive)

Structure (SMILES): Cc1ccc2nc(-c3ccc4nc(-c5ccc(NC(=O)Nc6ccc(C(F)(F)F)cc6)cc5)sc4c3)sc2c1S(=O)(=O)O
- viability: 99% (inactive)

Structure (SMILES): Cc1ccc2nc(-c3ccc4nc(-c5ccc(NC(=S)Nc6ccccc6)cc5)sc4c3)sc2c1S(=O)(=O)O
- viability: 98% (inactive)

Structure (SMILES): Cc1ccc2nc(-c3ccc4nc(-c5ccc6nc(-c7ccc(N)cc7)sc6c5)sc4c3)sc2c1S(=O)(=O)O (tested in a mixture with another compound)
- viability: 98% (inactive)
